Measurements: ChEMBL document CHEMBL4425133, “Discovery and Pharmacokinetic and Pharmacological Properties of the Potent and Selective MET Kinase Inhibitor 1-{6-[6-(4-Fluorophenyl)-[1,2,4]triazolo[4,3-b]pyridazin-3-ylsulfanyl]benzothiazol-2-yl}-3-(2-morpholin-4-ylethyl)urea (SAR125844)” (J Med Chem, 2016)
Values after ≈ are worked out from the molar mass of the structure shown.

Experiments:
[1] = Equilibrium solubility in phosphate buffer in absence of 10% Labrasol at pH 7.4; format: physicochemical
[2] = target: Hepatocyte growth factor receptor (Homo sapiens, UniProt P08581, Y1230H); assay: Inhibition of phosphorylated MET Y1230H mutant (unknown origin) pre-incubated for 30 mins before biotinylated poly(glutamate-alanine-tyrosine) peptide addition and measured after 5 mins by HTRF assay
Chain of Hepatocyte growth factor receptor (Homo sapiens, UniProt P08581, Y1230H) (P08581 25-1390 Y1230H limits assumed): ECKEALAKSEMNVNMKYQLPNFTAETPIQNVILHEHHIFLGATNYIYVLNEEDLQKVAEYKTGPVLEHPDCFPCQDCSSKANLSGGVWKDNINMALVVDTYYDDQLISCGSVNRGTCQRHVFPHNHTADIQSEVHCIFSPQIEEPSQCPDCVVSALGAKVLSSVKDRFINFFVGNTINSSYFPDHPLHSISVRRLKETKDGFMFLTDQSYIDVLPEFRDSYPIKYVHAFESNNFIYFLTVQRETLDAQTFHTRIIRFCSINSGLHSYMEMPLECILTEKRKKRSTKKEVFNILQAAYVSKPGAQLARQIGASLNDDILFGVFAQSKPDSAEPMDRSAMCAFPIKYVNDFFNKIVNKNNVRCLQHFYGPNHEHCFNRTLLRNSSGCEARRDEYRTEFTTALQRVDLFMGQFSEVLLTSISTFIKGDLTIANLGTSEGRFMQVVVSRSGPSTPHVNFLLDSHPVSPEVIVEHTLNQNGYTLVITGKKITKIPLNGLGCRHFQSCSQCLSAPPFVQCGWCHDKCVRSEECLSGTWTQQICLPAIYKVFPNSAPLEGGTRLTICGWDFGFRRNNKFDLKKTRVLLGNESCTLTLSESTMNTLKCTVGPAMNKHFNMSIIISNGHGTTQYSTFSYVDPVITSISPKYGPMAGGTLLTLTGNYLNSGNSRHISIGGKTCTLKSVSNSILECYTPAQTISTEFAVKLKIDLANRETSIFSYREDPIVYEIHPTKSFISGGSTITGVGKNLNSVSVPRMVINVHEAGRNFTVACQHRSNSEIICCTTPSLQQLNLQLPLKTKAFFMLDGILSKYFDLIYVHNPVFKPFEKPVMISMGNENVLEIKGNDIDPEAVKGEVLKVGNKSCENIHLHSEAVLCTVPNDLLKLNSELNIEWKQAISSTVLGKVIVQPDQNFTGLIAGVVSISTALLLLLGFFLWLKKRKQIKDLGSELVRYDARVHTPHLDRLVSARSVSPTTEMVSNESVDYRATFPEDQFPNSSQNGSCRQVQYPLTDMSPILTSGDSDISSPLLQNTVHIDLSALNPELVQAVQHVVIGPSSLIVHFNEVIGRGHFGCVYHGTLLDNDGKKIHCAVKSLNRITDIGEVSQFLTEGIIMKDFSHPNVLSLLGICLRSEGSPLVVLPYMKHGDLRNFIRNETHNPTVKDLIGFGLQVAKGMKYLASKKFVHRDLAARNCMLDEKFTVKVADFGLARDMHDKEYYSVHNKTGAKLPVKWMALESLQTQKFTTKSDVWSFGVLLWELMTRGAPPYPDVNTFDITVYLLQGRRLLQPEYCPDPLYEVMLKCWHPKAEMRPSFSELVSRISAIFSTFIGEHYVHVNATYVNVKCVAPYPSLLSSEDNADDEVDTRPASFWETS

[3] = Equilibrium solubility in phosphate buffer in presence of 10% Labrasol at pH 7.4; format: physicochemical; conditions: phosphate buffer with 10% Labrasol
[4] = target: T1, Hepatocyte growth factor receptor (Homo sapiens, UniProt P08581); assay: Inhibition of wild type phosphorylated MET (unknown origin) pre-incubated for 30 mins before biotinylated poly(glutamate-alanine-tyrosine) peptide addition and measured after 5 mins by HTRF assay
T1 sequence (P08581 whole entry): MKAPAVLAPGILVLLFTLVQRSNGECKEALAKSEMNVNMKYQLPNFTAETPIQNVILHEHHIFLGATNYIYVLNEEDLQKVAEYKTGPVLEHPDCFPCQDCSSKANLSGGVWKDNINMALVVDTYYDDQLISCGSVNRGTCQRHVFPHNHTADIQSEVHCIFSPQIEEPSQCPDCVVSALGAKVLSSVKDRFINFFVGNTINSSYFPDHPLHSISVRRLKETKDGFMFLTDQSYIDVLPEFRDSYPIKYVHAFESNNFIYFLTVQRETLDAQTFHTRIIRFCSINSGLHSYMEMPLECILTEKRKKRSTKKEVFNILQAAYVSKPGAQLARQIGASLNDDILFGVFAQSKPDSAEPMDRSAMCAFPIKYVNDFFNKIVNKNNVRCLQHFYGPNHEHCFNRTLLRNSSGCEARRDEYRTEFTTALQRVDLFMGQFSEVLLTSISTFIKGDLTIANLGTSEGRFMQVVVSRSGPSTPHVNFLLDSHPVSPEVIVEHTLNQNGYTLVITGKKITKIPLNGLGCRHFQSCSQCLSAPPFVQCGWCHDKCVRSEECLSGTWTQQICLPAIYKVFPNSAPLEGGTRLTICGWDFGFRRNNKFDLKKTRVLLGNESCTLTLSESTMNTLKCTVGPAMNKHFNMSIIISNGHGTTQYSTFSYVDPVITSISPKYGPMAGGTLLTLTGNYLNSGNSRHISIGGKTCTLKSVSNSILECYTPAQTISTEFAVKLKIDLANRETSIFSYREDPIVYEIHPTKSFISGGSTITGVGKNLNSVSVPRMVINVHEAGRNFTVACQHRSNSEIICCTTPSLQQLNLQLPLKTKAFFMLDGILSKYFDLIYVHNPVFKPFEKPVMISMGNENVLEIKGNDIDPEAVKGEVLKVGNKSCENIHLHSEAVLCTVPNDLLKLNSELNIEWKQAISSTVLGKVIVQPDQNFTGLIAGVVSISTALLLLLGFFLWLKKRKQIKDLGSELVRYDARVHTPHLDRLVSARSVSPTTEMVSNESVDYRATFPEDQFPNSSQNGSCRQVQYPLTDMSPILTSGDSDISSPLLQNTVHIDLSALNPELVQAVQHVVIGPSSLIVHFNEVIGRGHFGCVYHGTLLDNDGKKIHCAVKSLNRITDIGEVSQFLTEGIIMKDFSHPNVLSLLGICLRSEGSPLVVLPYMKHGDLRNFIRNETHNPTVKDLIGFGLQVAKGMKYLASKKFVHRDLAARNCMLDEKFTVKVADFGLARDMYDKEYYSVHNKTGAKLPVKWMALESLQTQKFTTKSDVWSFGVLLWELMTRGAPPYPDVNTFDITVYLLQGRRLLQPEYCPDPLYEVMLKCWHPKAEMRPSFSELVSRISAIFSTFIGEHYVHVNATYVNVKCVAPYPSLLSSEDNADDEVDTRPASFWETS

[5] = Drug metabolism in human hepatic microsomes at 5 uM incubated for 20 mins in presence of NADPH by liquid chromatography-tandem mass spectrometry; format: ADME, Microsome; conditions: liver microsomes, read-out: Drug metabolism
[6] = Apparent permeability from apical to basolateral side in human Caco2/TC7 cells at 20 uM by liquid chromatography-tandem mass spectrometry; conditions: Caco-2
[7] = target: T2, Cytochrome P450 3A4 (Homo sapiens, UniProt P08684); assay: Mechanism based time dependent inhibition of human recombinant CYP3A4 co-expressed with human P450 reductase and human b5 reductase assessed as reduction in 7-Hydroxyquinoline production using 7-benzyloxyquinoline as substrate and NADPH measured every 3 mins for 15 mins by fluorimetry; format: ADME; conditions: recombinant enzyme, 0.25 h
T2 sequence (P08684 whole entry): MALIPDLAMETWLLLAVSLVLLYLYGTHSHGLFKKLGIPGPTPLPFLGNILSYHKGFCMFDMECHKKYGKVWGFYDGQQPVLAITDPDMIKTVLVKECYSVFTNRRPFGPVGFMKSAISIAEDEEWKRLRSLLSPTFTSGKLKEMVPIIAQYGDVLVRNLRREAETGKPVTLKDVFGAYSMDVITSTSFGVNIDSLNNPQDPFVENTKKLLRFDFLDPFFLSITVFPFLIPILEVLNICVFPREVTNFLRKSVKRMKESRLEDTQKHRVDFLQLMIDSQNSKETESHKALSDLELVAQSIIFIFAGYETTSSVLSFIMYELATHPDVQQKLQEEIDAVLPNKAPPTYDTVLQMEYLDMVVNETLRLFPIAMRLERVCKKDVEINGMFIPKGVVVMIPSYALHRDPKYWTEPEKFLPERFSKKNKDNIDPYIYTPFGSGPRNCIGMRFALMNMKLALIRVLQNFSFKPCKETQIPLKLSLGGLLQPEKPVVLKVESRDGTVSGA

[8] = target: T1, Hepatocyte growth factor receptor; assay: Binding affinity to MET (unknown origin) by isothermal titration calorimetry
[9] = target: T2, Cytochrome P450 3A4; assay: Inhibition of human recombinant CYP3A4 co-expressed with human P450 reductase and human b5 reductase assessed as reduction in 7-Hydroxyquinoline production using 7-benzyloxyquinoline as substrate and NADPH incubated for 15 mins by fluorimetry; format: ADME
[10] = target: Hepatocyte growth factor receptor (Homo sapiens, UniProt P08581, L1195V); assay: Inhibition of phosphorylated MET L1195V mutant (unknown origin) pre-incubated for 30 mins before biotinylated poly(glutamate-alanine-tyrosine) peptide addition and measured after 5 mins by HTRF assay
[11] = target: Hepatocyte growth factor receptor (Homo sapiens, UniProt P08581, M1250T); assay: Inhibition of phosphorylated MET M1250T mutant (unknown origin) pre-incubated for 30 mins before biotinylated poly(glutamate-alanine-tyrosine) peptide addition and measured after 5 mins by HTRF assay
Chain of Hepatocyte growth factor receptor (Homo sapiens, UniProt P08581, M1250T) (P08581 25-1390 M1250T limits assumed): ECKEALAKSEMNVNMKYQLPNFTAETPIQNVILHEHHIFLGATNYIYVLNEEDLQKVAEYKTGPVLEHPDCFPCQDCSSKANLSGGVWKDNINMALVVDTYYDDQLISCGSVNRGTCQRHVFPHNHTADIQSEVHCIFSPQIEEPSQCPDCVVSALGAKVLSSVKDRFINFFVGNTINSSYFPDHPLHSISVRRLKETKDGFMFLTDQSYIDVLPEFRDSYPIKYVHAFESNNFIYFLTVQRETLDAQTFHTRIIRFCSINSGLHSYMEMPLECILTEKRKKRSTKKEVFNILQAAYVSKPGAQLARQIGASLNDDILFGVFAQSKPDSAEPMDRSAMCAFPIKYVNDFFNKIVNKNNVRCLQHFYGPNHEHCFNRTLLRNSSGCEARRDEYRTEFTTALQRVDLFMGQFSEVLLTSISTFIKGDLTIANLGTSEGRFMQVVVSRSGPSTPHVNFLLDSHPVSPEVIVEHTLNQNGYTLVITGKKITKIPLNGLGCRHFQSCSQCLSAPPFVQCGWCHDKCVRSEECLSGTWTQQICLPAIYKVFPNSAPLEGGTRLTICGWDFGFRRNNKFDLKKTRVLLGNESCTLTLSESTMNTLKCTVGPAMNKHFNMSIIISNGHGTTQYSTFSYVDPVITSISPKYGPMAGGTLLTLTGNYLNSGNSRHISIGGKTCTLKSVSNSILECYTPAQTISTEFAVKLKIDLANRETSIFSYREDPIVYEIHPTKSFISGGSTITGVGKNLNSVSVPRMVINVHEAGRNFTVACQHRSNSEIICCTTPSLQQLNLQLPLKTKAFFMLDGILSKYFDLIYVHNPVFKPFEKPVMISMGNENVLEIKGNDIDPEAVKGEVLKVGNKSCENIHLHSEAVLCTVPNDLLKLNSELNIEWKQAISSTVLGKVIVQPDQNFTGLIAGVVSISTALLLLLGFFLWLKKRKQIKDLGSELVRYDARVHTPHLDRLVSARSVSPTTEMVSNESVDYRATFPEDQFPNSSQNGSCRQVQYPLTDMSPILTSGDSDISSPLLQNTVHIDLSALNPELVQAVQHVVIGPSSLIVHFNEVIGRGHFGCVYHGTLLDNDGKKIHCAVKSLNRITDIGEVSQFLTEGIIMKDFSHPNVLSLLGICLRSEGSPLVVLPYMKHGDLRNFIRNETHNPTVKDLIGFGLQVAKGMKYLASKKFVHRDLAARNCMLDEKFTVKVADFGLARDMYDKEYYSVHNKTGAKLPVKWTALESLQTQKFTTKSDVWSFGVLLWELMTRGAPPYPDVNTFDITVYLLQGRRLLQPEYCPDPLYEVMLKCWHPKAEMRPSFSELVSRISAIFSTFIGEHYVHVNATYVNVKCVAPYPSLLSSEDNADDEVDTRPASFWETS

[12] = target: T1, Hepatocyte growth factor receptor; assay: Inhibition of phosphorylated MET in human MKN45 cells assessed as reduction in pMET Y1230/1234/1235 level incubated for 1 hr by ELISA; format: cell-based
Procedure, shortened: (§1)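 MKN-45 is a MET-amplified human gastric tumour cell line.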

[13] = Lipophilicity, log D of the compound by HPLC method; format: physicochemical
[14] = tested on: MKN-45; assay: Antiproliferative activity against human MKN45 cells assessed as reduction in [14C]-thymidine incorporation incubated for 96 hrs by beta counting method; format: functional, cell-based; conditions: MKN-45, 96 h; procedure, shortened: as §1
[15] = target: Tubulin; assay: Binding affinity to tubulin (unknown origin); format: protein-complex assay, Homo sapiens
[16] = target: Cyclin-dependent kinase 9 (Homo sapiens, UniProt P50750); assay: Inhibition of CDK9 (unknown origin)
Chain of Cyclin-dependent kinase 9 (P50750 whole entry): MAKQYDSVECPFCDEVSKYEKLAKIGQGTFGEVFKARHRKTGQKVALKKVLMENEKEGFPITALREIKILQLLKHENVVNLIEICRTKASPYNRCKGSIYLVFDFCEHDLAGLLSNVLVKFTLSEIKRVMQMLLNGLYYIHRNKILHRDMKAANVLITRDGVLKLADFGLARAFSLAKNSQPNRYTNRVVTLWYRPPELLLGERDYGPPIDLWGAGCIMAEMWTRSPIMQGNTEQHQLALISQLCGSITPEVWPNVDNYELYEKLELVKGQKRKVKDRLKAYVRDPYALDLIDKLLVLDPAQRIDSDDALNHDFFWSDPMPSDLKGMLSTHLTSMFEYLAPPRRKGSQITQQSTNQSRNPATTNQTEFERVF

[17] = Oral bioavailability in mouse; format: ADME, organism-based; conditions: in vivo

Row | Compound | solubility thermodynamic [1] | IC50 [2] | solubility thermodynamic [3] | IC50 [4] | metabolised at 20 min, 5 µM [5] | Papp A→B at 20 µM [6] | INH [7] | Kd [8] | IC50 [9] | IC50 [10] | IC50 [11] | IC50 [12] | logD [13] | IC50 [14] | IC50 [15] | IC50 [16] | bioavailability [17]
1 | O=C(NCCN1CCOCC1)Nc1nc2ccc(Sc3nnc4ccc(-c5cccc(F)c5)nn34)cc2s1 | 32 µM (≈ 17.6 µg/mL) | 0.14 µM | 1170 µM | 0.01 µM | 24% | 0.4 ×10⁻⁶ cm/s | -8.2 %/min | 0.0087 µM | 1.8 µM | – | – | – | – | – | – | – | –
2 | CCN(CC)CCNC(=O)Nc1nc2ccc(Sc3nnc4ccc(-c5ccc(F)cc5)nn34)cc2s1 | < 1 µM | 0.864 µM | 1000 µM | 0.003 µM | – | – | – | – | – | 0.148 µM | 0.071 µM | 0.01 µM | 4.15 | 0.033 µM | – | – | –
3 | O=C(NCCN1CCOCC1)Nc1nc2ccc(Sc3nnc4ccc(NC5CCCCC5)nn34)cc2s1 | < 2 µM | 0.139 µM | – | 0.001 µM | 38% | – | -9.1 %/min | – | 2.9 µM | – | – | – | – | – | – | – | –
4 | Fc1ccc(-c2ccc3nnc(Sc4ccc5nc(NCCN6CCOCC6)sc5c4)n3n2)cc1 | < 1 µM | > 10 µM | 543 µM | 0.02 µM | – | – | – | – | – | 0.835 µM | 0.455 µM | 0.013 µM | 4.1 | 0.045 µM | – | – | –
5 | COC(=O)Nc1nc2cc(OS(=O)(=O)c3c(Cl)cccc3Cl)ccc2[nH]1 | – | – | – | 0.023 µM | – | – | – | – | – | – | – | – | – | – | 2.7 µM | 1.2 µM | –
6 | CCNc1nc2ccc(Sc3nnc4ccc(-c5ccc(F)cc5)nn34)cc2s1 | < 2.5 µM | > 10 µM | – | 0.015 µM | – | – | – | – | – | > 10 µM | 0.417 µM | 0.015 µM | > 4.6 | 0.042 µM | – | – | –
7 | Nc1nc2ccc(Sc3nnc4ccc(-c5ccc(F)cc5)nn34)cc2s1 | – | > 10 µM | 44 µM | 0.01 µM | – | – | – | – | – | 9 µM | 0.245 µM | 0.043 µM | > 4.6 | 0.081 µM | – | – | –
8 | CCOc1ccc2nnc(Sc3ccc4nc(NC(=O)NCCN5CCOCC5)sc4c3)n2n1 | 5 µM (≈ 2.5 µg/mL) | 0.643 µM | 460 µM | 0.003 µM | 51% | – | -13.1 %/min | – | 4 µM | – | – | – | – | – | – | – | –
9 | O=C(CC1CC1)Nc1nc2ccc(Sc3nnc4ccc(-c5ccc(F)cc5)nn34)cc2s1 | < 2 µM | > 10 µM | – | 0.004 µM | – | – | – | – | – | > 10 µM | 0.128 µM | 0.013 µM | > 4.6 | 0.022 µM | – | – | –
10 | O=C(Nc1nc2ccc(Sc3nnc4ccc(-c5ccc(F)cc5)nn34)cc2s1)C1CC1 | < 1 µM | 0.883 µM | 64 µM | 0.003 µM | – | – | – | – | – | 0.061 µM | 0.013 µM | 0.004 µM | 4.7 | 0.007 µM | – | – | –
11 | O=C(CCCN1CCOCC1)Nc1nc2ccc(Sc3nnc4ccc(-c5ccc(F)cc5)nn34)cc2s1 | – | 1.17 µM | 96 µM | 0.006 µM | – | – | – | – | – | 0.318 µM | 0.093 µM | 0.002 µM | 4.3 | 0.012 µM | – | – | –
12 | O=C(NCCN1CCOCC1)Nc1nc2ccc(Sc3nnc4ccc(OC5CCCC5)nn34)cc2s1 | < 2 µM | 0.216 µM | – | 0.006 µM | 29% | 2.6 ×10⁻⁶ cm/s | -5.5 %/min | – | 31 µM | – | – | – | – | – | – | – | 12%
13 | COCCNC(=O)Nc1nc2cc(OS(=O)(=O)c3c(F)cccc3F)ccc2[nH]1 | – | – | – | 0.005 µM | – | – | – | – | – | – | – | – | – | – | – | 0.006 µM | –
14 | O=C(NCCN1CCOCC1)Nc1nc2ccc(Sc3nnc4ccc(NC5CCOCC5)nn34)cc2s1 | 89 µM (≈ 49.5 µg/mL) | 0.217 µM | – | 0.001 µM | 39% | 0.2 ×10⁻⁶ cm/s | -14.2 %/min | – | > 40 µM | – | – | – | – | – | – | – | –
15 | CCN1CCC(CCNC(=O)Nc2nc3ccc(Sc4nnc5ccc(-c6cccs6)nn45)cc3s2)CC1 | < 2 µM | 0.023 µM | – | 0.002 µM | – | – | – | – | – | – | – | 0.029 µM | 3.9 | 0.0027 µM | – | – | –
16 | O=C(NCCN1CCOCC1)Nc1nc2ccc(Sc3nnc4cccnn34)cc2s1 | 70 µM (≈ 32 µg/mL) | 4.8 µM | 1070 µM | 0.029 µM | 11% | – | -2.3 %/min | 0.012 µM | 34 µM | – | – | – | – | – | – | – | –
17 | O=C(NCCN1CCOCC1)Nc1nc2ccc(Sc3nnc4ccc(Oc5cccc(F)c5)nn34)cc2s1 | < 2 µM | 0.056 µM | – | 0.003 µM | 16% | 0.8 ×10⁻⁶ cm/s | -12.2 %/min | – | 2 µM | – | – | – | – | – | – | – | –
18 | O=C(NCCN1CCOCC1)Nc1nc2ccc(Sc3nnc4ccc(Oc5ccccc5)nn34)cc2s1 | < 2 µM | 0.174 µM | – | 0.002 µM | 32% | 0.8 ×10⁻⁶ cm/s | -12.8 %/min | – | 7.9 µM | – | – | – | – | – | – | – | –
19 | O=C(Nc1nc2ccc(Sc3nnc4ccc(-c5ccc(F)cc5)nn34)cc2s1)OCCN1CCOCC1 | 8 µM (≈ 4.41 µg/mL) | > 10 µM | 245 µM | 0.045 µM | – | – | – | – | – | 6.52 µM | – | 0.025 µM | 4.1 | 0.095 µM | – | – | –
20 | O=C(NCCN1CCOCC1)Nc1nc2ccc(Sc3nnc4ccc(NC5CC5)nn34)cc2s1 | < 2 µM | 0.274 µM | – | 0.001 µM | 26% | – | -3.8 %/min | – | 0.2 µM | – | – | – | – | – | – | – | –
21 | CCCCOc1ccc2nnc(Sc3ccc4nc(NC(=O)NCCN5CCOCC5)sc4c3)n2n1 | < 2 µM | 0.14 µM | – | 0.005 µM | 23% | 0.7 ×10⁻⁶ cm/s | -11.3 %/min | – | 8.7 µM | – | – | – | – | – | – | – | –
22 | O=C(NCCN1CCOCC1)Nc1nc2ccc(Sc3nnc4ccc(OC5CCCCCC5)nn34)cc2s1 | < 2 µM | 0.407 µM | – | 0.015 µM | 36% | 2 ×10⁻⁶ cm/s | -11.6 %/min | – | 14 µM | – | – | – | – | – | – | – | –
